Assays:
[1] = Growth inhibition of human MOLT4 cells; assay type: functional; conditions: MOLT-4
[2] = test system: SNB-19; assay: Growth inhibition of human SNB19 cells; assay type: functional
[3] = test system: MCF7; assay: Growth inhibition of human MCF7 cells; assay type: functional
[4] = Growth inhibition of human LOXIMVI cells; assay type: functional; conditions: LOX IMVI
[5] = test system: M14; assay: Growth inhibition of human M14 cells; assay type: functional
[6] = test system: KM12; assay: Growth inhibition of human KM12 cells; assay type: functional
[7] = test system: COLO 205; assay: Growth inhibition of human COLO205 cells; assay type: functional
[8] = test system: T47D; assay: Growth inhibition of human T47D cells; assay type: functional
[9] = test system: SF-268; assay: Growth inhibition of human SF268 cells; assay type: functional
[10] = test system: TK-10; assay: Growth inhibition of human TK10 cells; assay type: functional
[11] = test system: DU-145; assay: Growth inhibition of human DU145 cells; assay type: functional
[12] = Growth inhibition of human OVCAR4 cells; assay type: functional; conditions: OVCAR-4
[13] = Growth inhibition of human SF295 cells; assay type: functional; conditions: SF-295
[14] = test system: HL-60(TB); assay: Growth inhibition of human HL-60(TB) cells; assay type: functional
[15] = test system: MDA-MB-231; assay: Growth inhibition of human MDA-MB-231 cells; assay type: functional
[16] = test system: A498; assay: Growth inhibition of human A498 cells; assay type: functional
[17] = test system: HOP-62; assay: Growth inhibition of human HOP62 cells; assay type: functional
[18] = test system: ACHN; assay: Growth inhibition of human ACHN cells; assay type: functional
[19] = test system: CCRF-CEM; assay: Growth inhibition of human CCRF-CEM cells; assay type: functional
[20] = Growth inhibition of human Hs 578T cells; assay type: functional
[21] = test system: SK-MEL-5; assay: Growth inhibition of human SK-MEL-5 cells; assay type: functional
[22] = test system: HCT-116; assay: Growth inhibition of human HCT116 cells; assay type: functional
[23] = test system: SR; assay: Growth inhibition of human SR cells; assay type: functional
[24] = test system: SW-620; assay: Growth inhibition of human SW620 cells; assay type: functional
[25] = Growth inhibition of human UO31 cells; assay type: functional; conditions: UO-31
[26] = test system: K562; assay: Growth inhibition of human K562 cells; assay type: functional
[27] = test system: MDA-MB-468; assay: Growth inhibition of human MDA-MB-468 cells; assay type: functional
[28] = test system: A549; assay: Growth inhibition of human A549/ATCC cells; assay type: functional
[29] = test system: RPMI-8226; assay: Growth inhibition of human RPMI8226 cells; assay type: functional
[30] = Growth inhibition of human EKVX cells; assay type: functional
[31] = test system: MDA-MB-435; assay: Growth inhibition of human MDA-MB-435 cells; assay type: functional
[32] = Growth inhibition of human HCC2998 cells; assay type: functional; conditions: HCC 2998
[33] = Growth inhibition of human UACC62 cells; assay type: functional; conditions: UACC-62
[34] = test system: Malme-3M; assay: Growth inhibition of human MALME-3M cells; assay type: functional
[35] = test system: SK-OV-3; assay: Growth inhibition of human SKOV3 cells; assay type: functional
[36] = test system: NCI-H322M; assay: Growth inhibition of human NCI-H322M cells; assay type: functional
[37] = Growth inhibition of human OVCAR3 cells; assay type: functional; conditions: OVCAR-3
[38] = test system: SK-MEL-28; assay: Growth inhibition of human SK-MEL-28 cells; assay type: functional
[39] = test system: IGROV-1; assay: Growth inhibition of human IGROV1 cells; assay type: functional
[40] = test system: SN12C; assay: Growth inhibition of human SN12C cells; assay type: functional
[41] = molecular target: Chymotrypsinogen A (Bos taurus, UniProt P00766); assay: Inhibition of bovine pancreatic alpha-chymotrypsin using Suc-Leu-Leu-Val-Tyr-AMC as substrate by fluorescence assay; conditions: read-out: Ki
Outline: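 Enzyme incubated at 20 °C in 50 mM Tris pH 8.0, 100 mM NaCl, 5 mM EDTA, 7.5% DMSO with varied inhibitor concentrations. Substrate hydrolysis followed for 10 min. Ki from progress curves; mean of three determinations.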

[42] = test system: NCI-H522; assay: Growth inhibition of human NCI-H522 cells; assay type: functional
[43] = test system: NCI-H226; assay: Growth inhibition of human NCI-H226 cells; assay type: functional
[44] = test system: PC-3; assay: Growth inhibition of human PC3 cells; assay type: functional
[45] = test system: 786-0; assay: Growth inhibition of human 786-0 cells; assay type: functional
[46] = test system: NCI-H460; assay: Growth inhibition of human NCI-H460 cells; assay type: functional
[47] = test system: CAKI-1; assay: Growth inhibition of human CAKI-1 cells; assay type: functional
[48] = test system: SK-MEL-2; assay: Growth inhibition of human SK-MEL-2 cells; assay type: functional
[49] = Growth inhibition of human HCT15 cells; assay type: functional; conditions: HCT-15
[50] = Growth inhibition of human OVCAR8 cells; assay type: functional; conditions: OVCAR-8
[51] = test system: HT-29; assay: Growth inhibition of human HT-29 cells; assay type: functional
[52] = test system: U-251; assay: Growth inhibition of human U251 cells; assay type: functional
[53] = test system: SNB-75; assay: Growth inhibition of human SNB75 cells; assay type: functional
[54] = Growth inhibition of human RXF393 cells; assay type: functional; conditions: RXF 393
[55] = Growth inhibition of human UACC257 cells; assay type: functional; conditions: UACC-257
[56] = Growth inhibition of human OVCAR5 cells; assay type: functional; conditions: OVCAR-5
[57] = Growth inhibition of human SF539 cells; assay type: functional; conditions: SF-539
[58] = Growth inhibition of human NCI-ADR-RES cells; assay type: functional
[59] = Growth inhibition of human HOP92 cells; assay type: functional; conditions: HOP-92
[60] = Growth inhibition of human BT549 cells; assay type: functional; conditions: BT-549
[61] = test system: NCI-H23; assay: Growth inhibition of human NCI-H23 cells; assay type: functional

`CC(C)C[C@H](NC(=O)[C@H](Cc1ccccc1)NC(=O)c1cnccn1)B(O)O` [BORTEZOMIB] showed a GI50 [1] of 0.51 nM, a GI50 [2] of 2.04 nM and a GI50 [3] of 0.55 nM. It also gave a GI50 [4] of 0.78 nM, a GI50 [5] of 0.93 nM and a GI50 [6] of 1.7 nM. The GI50 [7] was 1.23 nM, the GI50 [8] was 0.6 nM and the GI50 [9] was 1.17 nM. For the same compound, the GI50 [10] was 1 nM, the GI50 [11] was 1.7 nM and the GI50 [12] was 1.95 nM. It also gave a GI50 [13] of 1.7 nM, a GI50 [14] of 1.9 nM and a GI50 [15] of 1.26 nM. For the same compound, the GI50 [16] was 0.48 nM, the GI50 [17] was 4.47 nM and the GI50 [18] was 0.79 nM. For the same compound, the GI50 [19] was 0.35 nM, the GI50 [20] was 1.02 nM and the GI50 [21] was 0.68 nM. The GI50 [22] was 0.6 nM, the GI50 [23] was 0.85 nM and the GI50 [24] was 0.55 nM. It also gave a GI50 [25] of 1.05 nM, a GI50 [26] of 1.17 nM and a GI50 [27] of 1.48 nM. For the same compound, the GI50 [28] was 3.09 nM, the GI50 [29] was 0.23 nM and the GI50 [30] was 3.02 nM. For the same compound, the GI50 [31] was 0.44 nM, the GI50 [32] was 0.6 nM and the GI50 [33] was 0.91 nM. The GI50 [34] was 0.45 nM, the GI50 [35] was 13.8 nM and the GI50 [36] was 17.8 nM. It also gave a GI50 [37] of 0.54 nM, a GI50 [38] of 0.46 nM and a GI50 [39] of 2.24 nM. For the same compound, the GI50 [40] was 1.1 nM, the Ki [41] was 2400 nM and the GI50 [42] was 1.44 nM. The GI50 [43] was 0.46 nM, the GI50 [44] was 2.63 nM and the GI50 [45] was 1.44 nM. For the same compound, the GI50 [46] was 4.47 nM, the GI50 [47] was 0.66 nM and the GI50 [48] was 1.07 nM. For the same compound, the GI50 [49] was 1.51 nM, the GI50 [50] was 2.63 nM and the GI50 [51] was 0.95 nM. It also gave a GI50 [52] of 1.55 nM, a GI50 [53] of 2.04 nM and a GI50 [54] of 0.71 nM. It also gave a GI50 [55] of 0.59 nM, a GI50 [56] of 1.55 nM and a GI50 [57] of 0.59 nM. The GI50 [58] was 12.3 nM, the GI50 [59] was 1 nM and the GI50 [60] was 0.55 nM. For the same compound, the GI50 [61] was 1 nM.

Reference: ChEMBL document CHEMBL3286129, “Optimization of peptidomimetic boronates bearing a P3 bicyclic scaffold as proteasome inhibitors” (Eur J Med Chem, 2014)
